# ChEMBL document CHEMBL1145915, “Molecular model of the alpha(IIb)beta(3) integrin” (J Med Chem, 2003)
# Target: Integrin alpha-V/beta-3 (Homo sapiens, UniProt P05106+P06756)
# Assay: Inhibition of binding to human Vitronectin receptor (integrin alphaV-beta3)
# Type: protein-complex assay
# Procedure, shortened: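 Scintillation proximity binding assay with lyophilized wheat germ agglutinin SPA beads. Receptor was αvβ3 integrin purified from HEK 293 cells overexpressing human recombinant αvβ3. Tracer was a 125I-labeled ligand, and test compounds were scored by displacement of its binding.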
# Integrin alpha-V/beta-3, sequence (P05106 27-788 limits assumed): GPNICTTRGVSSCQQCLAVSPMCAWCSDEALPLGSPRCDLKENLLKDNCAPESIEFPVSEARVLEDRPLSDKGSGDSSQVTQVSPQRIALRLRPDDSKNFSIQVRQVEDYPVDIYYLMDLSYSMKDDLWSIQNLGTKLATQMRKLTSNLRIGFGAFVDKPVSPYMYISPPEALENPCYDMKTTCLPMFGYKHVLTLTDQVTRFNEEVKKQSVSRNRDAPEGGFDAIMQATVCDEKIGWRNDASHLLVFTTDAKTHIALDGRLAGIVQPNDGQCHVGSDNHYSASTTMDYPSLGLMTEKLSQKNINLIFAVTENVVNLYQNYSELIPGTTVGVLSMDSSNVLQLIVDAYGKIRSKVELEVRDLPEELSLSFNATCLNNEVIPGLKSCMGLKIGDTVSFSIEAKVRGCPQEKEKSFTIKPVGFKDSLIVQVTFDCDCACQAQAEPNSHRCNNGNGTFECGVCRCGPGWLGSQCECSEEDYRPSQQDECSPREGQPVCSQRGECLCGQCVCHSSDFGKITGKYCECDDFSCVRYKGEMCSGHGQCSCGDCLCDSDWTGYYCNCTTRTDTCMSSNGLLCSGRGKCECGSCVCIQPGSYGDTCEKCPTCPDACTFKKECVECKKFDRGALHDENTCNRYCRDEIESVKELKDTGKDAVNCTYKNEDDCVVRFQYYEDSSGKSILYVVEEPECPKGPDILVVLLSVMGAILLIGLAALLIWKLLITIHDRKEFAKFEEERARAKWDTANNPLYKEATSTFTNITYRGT
# Integrin alpha-V/beta-3, sequence (P06756 31-889 limits assumed): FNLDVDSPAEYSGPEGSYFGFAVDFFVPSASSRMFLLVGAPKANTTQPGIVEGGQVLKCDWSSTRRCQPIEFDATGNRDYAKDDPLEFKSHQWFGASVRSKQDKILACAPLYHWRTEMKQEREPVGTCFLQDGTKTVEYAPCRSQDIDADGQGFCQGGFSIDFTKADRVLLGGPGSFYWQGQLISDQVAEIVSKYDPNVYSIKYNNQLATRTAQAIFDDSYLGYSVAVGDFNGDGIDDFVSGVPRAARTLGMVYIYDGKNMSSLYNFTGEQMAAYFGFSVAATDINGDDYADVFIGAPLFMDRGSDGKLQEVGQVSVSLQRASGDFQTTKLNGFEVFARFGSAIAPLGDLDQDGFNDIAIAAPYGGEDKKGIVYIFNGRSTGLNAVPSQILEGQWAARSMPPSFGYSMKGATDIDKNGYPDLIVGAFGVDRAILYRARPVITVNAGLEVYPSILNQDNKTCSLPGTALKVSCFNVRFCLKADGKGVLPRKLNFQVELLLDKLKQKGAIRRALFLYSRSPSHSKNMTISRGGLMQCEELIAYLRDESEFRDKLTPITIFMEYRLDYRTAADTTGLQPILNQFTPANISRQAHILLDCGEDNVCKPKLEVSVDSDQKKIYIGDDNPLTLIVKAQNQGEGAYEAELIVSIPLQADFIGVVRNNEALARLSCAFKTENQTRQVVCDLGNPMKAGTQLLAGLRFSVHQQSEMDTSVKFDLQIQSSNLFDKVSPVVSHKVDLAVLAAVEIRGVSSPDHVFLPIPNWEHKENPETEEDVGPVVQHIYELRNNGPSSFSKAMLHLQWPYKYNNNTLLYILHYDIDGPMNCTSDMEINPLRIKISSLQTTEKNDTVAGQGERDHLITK
# Integrin alpha-V/beta-3, sequence (P06756 891-1048 limits assumed): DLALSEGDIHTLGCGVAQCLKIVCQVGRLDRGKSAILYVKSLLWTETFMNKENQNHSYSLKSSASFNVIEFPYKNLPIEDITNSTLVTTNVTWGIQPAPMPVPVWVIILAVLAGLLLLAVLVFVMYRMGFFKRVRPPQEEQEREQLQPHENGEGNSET
row,SMILES,IC50 [nM]
1,N=C(N)NCCC[C@H](N)C(=O)NCC(=O)N[C@@H](CC(=O)O)C(=O)O,> 10000
2,O=C(NC[C@H](NS(=O)(=O)c1ccccc1)C(=O)O)c1ccc(N2CCNCC2)cc1,> 1000
3,O=C(NC[C@H](NS(=O)(=O)c1ccccc1)C(=O)O)c1ccc(OCCC2CCNCC2)cc1,> 1000
4,CCCCS(=O)(=O)N[C@@H](Cc1ccc(OCCCCC2CCNCC2)cc1)C(=O)O [TIROFIBAN],> 1000

# Stronger by IC50, values ahead:
row,IC50 [nM],SMILES
1,0.08,Nc1cccc(CCc2ccc(C(=O)NC[C@H](NS(=O)(=O)c3ccccc3)C(=O)O)cc2)n1
2,3.3,O=C(O)CC(NC(=O)CCCCc1ccc2c(n1)NCCC2)c1cncnc1 (stereo not drawn)
3,0.11,CC1(C)[C@@H]2CC[C@@]1(CS(=O)(=O)N[C@@H](CNC(=O)c1ccc(CCc3ccc4c(n3)NCCC4)cc1)C(=O)O)C(=O)C2

# Target: Integrin alpha-IIb/beta-3 (Homo sapiens, UniProt P05106+P08514)
# Sequence (P05106 27-788 limits assumed): as the sequence (P05106 27-788 limits assumed) above
# Sequence (P08514 32-887 limits assumed): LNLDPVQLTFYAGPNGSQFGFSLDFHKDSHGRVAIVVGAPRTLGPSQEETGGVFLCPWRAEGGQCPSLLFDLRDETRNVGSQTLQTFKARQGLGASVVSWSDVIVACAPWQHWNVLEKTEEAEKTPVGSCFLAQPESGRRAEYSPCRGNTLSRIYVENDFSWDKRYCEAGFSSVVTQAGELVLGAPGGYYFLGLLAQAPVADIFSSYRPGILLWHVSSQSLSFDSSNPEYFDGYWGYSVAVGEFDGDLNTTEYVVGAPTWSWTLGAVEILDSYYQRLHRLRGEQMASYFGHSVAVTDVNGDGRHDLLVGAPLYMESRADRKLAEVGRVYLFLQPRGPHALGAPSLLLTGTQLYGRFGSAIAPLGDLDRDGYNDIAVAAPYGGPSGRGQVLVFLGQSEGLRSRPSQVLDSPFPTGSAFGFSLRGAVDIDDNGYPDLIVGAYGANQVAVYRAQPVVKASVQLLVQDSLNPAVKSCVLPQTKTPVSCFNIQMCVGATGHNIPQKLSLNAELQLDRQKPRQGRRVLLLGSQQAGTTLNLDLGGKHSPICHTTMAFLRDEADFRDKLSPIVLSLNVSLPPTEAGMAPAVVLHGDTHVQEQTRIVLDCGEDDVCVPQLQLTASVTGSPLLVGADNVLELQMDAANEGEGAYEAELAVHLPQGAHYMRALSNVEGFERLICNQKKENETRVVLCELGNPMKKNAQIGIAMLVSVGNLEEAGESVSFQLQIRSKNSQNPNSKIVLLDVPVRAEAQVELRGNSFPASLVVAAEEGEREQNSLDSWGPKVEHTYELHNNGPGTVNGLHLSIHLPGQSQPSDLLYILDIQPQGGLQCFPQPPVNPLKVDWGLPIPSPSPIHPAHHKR
# Sequence (P08514 891-1039 limits assumed): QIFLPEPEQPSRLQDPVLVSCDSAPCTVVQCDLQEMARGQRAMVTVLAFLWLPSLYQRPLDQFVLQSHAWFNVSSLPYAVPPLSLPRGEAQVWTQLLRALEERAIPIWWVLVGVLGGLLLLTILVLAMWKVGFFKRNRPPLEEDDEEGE
# Assay: Inhibition of human alphaIIb-beta3 integrin in platelet aggregation assay
row,IC50 [nM],SMILES
1,10,O=C(NC[C@H](NS(=O)(=O)c1ccccc1)C(=O)O)c1ccc(OCCC2CCNCC2)cc1
